Data on twelve molecules can be found in ChEMBL document CHEMBL4680177, “Novel distamycin analogues that block the cell cycle of African trypanosomes with high selectivity and potency” (Eur J Med Chem, 2020).

Series [1] has as its system Trypanosoma brucei brucei. The series can be described thus: Induction of oxidative stress in bloodstream form Trypanosoma brucei brucei 427 at 250 uM after 20 min by propidium iodide staining based flow cytometric analysis. Background: In flow cytometry, cells or beads pass a laser one at a time.
Series [2] is described as follows: Selectivity ratio of EC50 for antitrypanosomal activity against bloodstream form Trypanosoma brucei brucei 427 assessed as cell viability after 24 hrs to antitrypanosomal activity against bloodstream form Trypanosoma brucei brucei 427 assessed as cell viability after 48 hrs. It counts as functional.
Series [3] relates to J774. The series can be described thus: Cytotoxicity against mouse J774 cells assessed as reduction in cell viability after 24 hrs by WST-1 assay. The conditions noted are these: J774, 24 h. It counts as cell-based. The gist of the method:
(§1)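 J774 murine macrophages in DMEM with 10% FBS, 37 °C, 5% CO2. Exposed 24 h to a 6-point compound series, in triplicate, up to 120 µM with DMSO 1% v/v. Viability read with WST-1 reagent relative to DMSO control and EC50 taken from nonlinear fit. The selectivity index is the macrophage EC50 divided by the trypanosome EC50.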

Series [4] relates to Trypanosoma brucei brucei. Description: Antitrypanosomal activity against bloodstream form Trypanosoma brucei brucei 427 […] assessed as cell viability after 48 hrs by propidium iodide staining based flow cytometric analysis. It counts as functional, organism-based. To be noted: Trypanosoma brucei, 427, 48 h. A digest of the protocol:
(§2)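 Viability of bloodstream T. b. brucei 427 redox-reporter line under lower-density conditions: 1.2×10^4 parasites/mL seeded, 48 h exposure, compound tested up to 60 µM. Nifurtimox included as positive control. Viability read by PI exclusion on flow cytometry.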

The test system of series [5] is Trypanosoma brucei brucei. Description: Antitrypanosomal activity against bloodstream form Trypanosoma brucei brucei 427 […] assessed as cell viability at 5 uM after 24 hrs by propidium iodide staining based flow cytometric analysis relative to control. It counts as functional. The gist of the method: (§3)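 Bloodstream T. b. brucei 427 expressing hGrx1-roGFP2 (line 449_Grx-roGFP2), grown in HMI-9 with 10% FBS, 37 °C, 5% CO2. Biosensor induced with oxytetracycline (1 µg/mL final). Exponential-phase cells seeded at 5×10^5/mL and exposed 24 h to a single 5 µM screen, or to 0.0001–120 µM for EC50. DMSO ≤1% v/v. Viability read by PI exclusion on flow cytometry, expressed relative to DMSO control. EC50 from nonlinear fit; ≥3 replicates, S.D.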

The test system of series [6] is Trypanosoma brucei brucei. The series can be described thus: Induction of cell cycle arrest in bloodstream form Trypanosoma brucei brucei 427 assessed as accumulation at 0K+1N cells at 41 nM after 24 hrs by DAPI. staining based epifluorescence microscopic analysis relative to control. It counts as functional. The gist of the method: (§4)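 Parasites at 5×10^5/mL treated 24 h with DMSO 1%, DAC 41 nM, or compound at 12 or 7 nM. Cells fixed in 4% paraformaldehyde for 18 min at room temperature and smeared on slides. Mounted in DAPI medium and scored by epifluorescence microscopy (60X/100X) for kinetoplast/nucleus configuration. At least 50 cells per sample.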

In series [7] the test system is Trypanosoma brucei brucei. Description: Antitrypanosomal activity against bloodstream form Trypanosoma brucei brucei 427 […] assessed as cell viability after 24 hrs by propidium iodide staining based flow cytometric analysis. It counts as functional, organism-based. The conditions noted are these: Trypanosoma brucei, 427, 24 h. The gist of the method: as §3

Series [8] relates to Trypanosoma brucei brucei. Description: Induction of cell cycle arrest in bloodstream form Trypanosoma brucei brucei 427 assessed as accumulation at G0/G1 phase at 41 nM after 24 hrs by propidium iodide staining based flow cytometric analysis (reference value: 49%). It counts as functional.
In series [9] the test system is DNA. Description: Competitive binding affinity to Escherichia coli XL-1 pUC18 K-DNA at 20 uM after 30 to 120 mins by DAPI staining based spectrofluorimetric method relative to control. It counts as nucleic-acid assay. The conditions noted are these: time 30-120 min. The gist of the method:
(§5)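 pUC18 or pUC18 carrying a T. brucei minicircle, 5 nM in PBS pH 7.4, incubated 30 or 120 min with 20 µM compound or DMSO 1% v/v. DAPI then added to 500 nM final and emission recorded by spectrofluorimetry (ex 358 nm, em 368–600 nm). Fluorescence normalized to the DNA+DMSO+DAPI control set at 100%. Mean ± S.D., n=3.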

For series [10], the system named is DNA. The series can be described thus: Competitive binding affinity to Escherichia coli XL-1 pUC18 plasmid DNA at 20 uM after 30 to 120 mins by DAPI staining based spectrofluorimetric method relative to control. To be noted: time 30-120 min. It counts as nucleic-acid assay. A digest of the protocol:
as §5

The subject of series [11] is Trypanosoma brucei brucei. Description: Antitrypanosomal activity against Trypanosoma brucei brucei AnTaT 1.1 infected in Balb/cJ mouse assessed as reduction in parasitemia at 40 mg/kg, ip for single dose and measured after 7 to 17 days. It counts as functional, organism-based. The conditions noted are these: time 7-17 day. The gist of the method: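 Female BalB/cJ mice, 6-8 weeks, ~20 g, infected ip with 10^4 bloodstream T. b. brucei AnTaT 1.1. From day 4 post-infection, groups of 6 dosed ip in 300 µL PBS: daily for 7 days at 2.09 or 8.36 mg/Kg, or one 40 mg/Kg dose; vehicle DMSO 3.3 mg/Kg/day for 7 days. Parasitemia from submandibular blood counted by light microscopy in a Neubauer chamber. Detection limit ≥2.5×10^4 parasites/mL. Kruskal-Wallis test versus vehicle.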

Series [12] concerns Trypanosoma brucei brucei. Description: Induction of cell cycle arrest in bloodstream form Trypanosoma brucei brucei 427 assessed as accumulation at 1K+1N cells at 41 nM after 24 hrs by DAPI. staining based epifluorescence microscopic analysis (reference value: 80%). It counts as functional. A digest of the protocol: as §4
Series [13] deals with Trypanosoma brucei brucei. Description: Induction of cell cycle arrest in bloodstream form Trypanosoma brucei brucei 427 assessed as accumulation at G2/M phase at 41 nM after 24 hrs by propidium iodide staining based flow cytometric analysis (reference value: 20%). It counts as functional.
Series [14] concerns J774. Description: Cytotoxicity against mouse J774 cells assessed as reduction in cell viability >120 uM after 24 hrs by WST-1 assay. It counts as cell-based. To be noted: j774, 24 h. A digest of the protocol:
as §1

Series [15] can be described thus: Selectivity index, ratio of EC50 for cytotoxicity against mouse J774 cells to EC50 for antitrypanosomal activity against bloodstream form Trypanosoma brucei brucei 427. To be noted: read-out: Ratio EC50. It counts as toxicity, cell-based. The gist of the method:
as §1

Series [16] relates to J774. The series can be described thus: Cytotoxicity against mouse J774 cells assessed as reduction in cell viability at 120 uM after 24 hrs by WST-1 assay. It counts as cell-based. To be noted: j774, 24 h. The gist of the method:
as §1
In general terms: Tetrazolium dyes change colour on reduction, which living cells bring about.

The test system of series [17] is Trypanosoma brucei brucei. The series can be described thus: Antitrypanosomal activity against bloodstream form Trypanosoma brucei brucei 427 […] assessed as cell viability upto 60 uM after 48 hrs by propidium iodide staining based flow cytometric analysis. It counts as functional, organism-based. To be noted: dose microM <=60, time 48.0 hrs. A digest of the protocol: as §2

Series [18] deals with Trypanosoma brucei brucei. The series can be described thus: Induction of cell cycle arrest in bloodstream form Trypanosoma brucei brucei 427 assessed as accumulation at 1K+1N cells at 12 nM after 24 hrs by DAPI. staining based epifluorescence microscopic analysis (reference value: 80%). It counts as functional. The gist of the method:
as §4

For series [19], the system named is DNA. The series can be described thus: Competitive binding affinity to Escherichia coli XL-1 pUC18 K-DNA at 20 uM after 30 mins by DAPI staining based spectrofluorimetric method relative to control. It counts as nucleic-acid assay. A digest of the protocol:
as §5

Series [20] deals with Trypanosoma brucei brucei. The series can be described thus: Induction of membrane permeability in bloodstream form Trypanosoma brucei brucei 427 assessed as change in integrity at EC50 concentration after 4 hrs by propidium iodide staining based flow cytometric analysis.
Series [21] relates to Trypanosoma brucei brucei. The series can be described thus: Induction of oxidative stress in bloodstream form Trypanosoma brucei brucei 427 up to 5 times EC50 concentration after 4 hrs by propidium iodide staining based flow cytometric analysis. It counts as functional.
The test system of series [22] is DNA. Description: Competitive binding affinity to Escherichia coli XL-1 pUC18 plasmid DNA at 20 uM after 30 mins by DAPI staining based spectrofluorimetric method relative to control. It counts as nucleic-acid assay. The gist of the method:
as §5

The subject of series [23] is DNA. The series can be described thus: Competitive binding affinity to Escherichia coli XL-1 pUC18 plasmid DNA at 20 uM after 120 mins by DAPI staining based spectrofluorimetric method relative to control. It counts as nucleic-acid assay. The gist of the method:
as §5

Series [24] concerns Trypanosoma brucei brucei. The series can be described thus: Induction of cell cycle arrest in bloodstream form Trypanosoma brucei brucei 427 assessed as accumulation at single kinetoplast and septum like or partitioned nucleus cells at 12 nM after 24 hrs by DAPI. staining based epifluorescence microscopic analysis relative to control. It counts as functional. The gist of the method: as §4

Series [25] deals with DNA. Description: Competitive binding affinity to Escherichia coli XL-1 pUC18 K-DNA at 20 uM after 120 mins by DAPI staining based spectrofluorimetric method relative to control. It counts as nucleic-acid assay. The gist of the method:
as §5

The structures appear in SMILES notation. Activity calls are given as the source filed them. No cut-off for these calls is given here.

As for `CC1=CC(=O)c2ccccc2C1=O`, in [1], the result was Active.
Turning to `CCOC(=O)c1csc(NC(=O)c2csc(NC(=O)c3csc(NC(=O)OC(C)(C)C)n3)n2)n1`, in series [2], the Ratio EC50 worked out at 5. The EC50 in series [3] was 5 µM; in series [4] it was 0.057 µM.
For `COC(=O)c1nc(NC(=O)c2cc([N+](=O)[O-])cn2C)sc1C(C)C`, the Activity in series [5] was found to be 105.6%.
For the molecule `CCOC(=O)c1csc(NC(=O)c2cc([N+](=O)[O-])cn2C)n1`, the Activity in series [5] is reported as 120.5%.
Take `CC(=O)NCC(=O)O.CC(=O)NCC(=O)O.N=C(N)c1ccc(/N=N/Nc2ccc(C(=N)N)cc2)cc1` [DIMINAZENE DIACETURATE]: the Activity in series [6] was found to be 39%; in series [8] it was 7%; in [9], 22%; in [10] it was 22%; in series [12], 44%; in series [13], 93%. For the same molecule, in [7], the concentration for a half-maximal effect (EC50) is 0.041 µM. Besides, the outcome in series [11] was Active.
`COC(=O)c1nc(NC(=O)c2cc(NC(=O)c3nc(NC(C)=O)sc3C(C)C)cn2C)sc1C(C)C`: the results for the Activity in [5], in series [14] and in [16] were 5.4%, “Nd(Insoluble)” and “Non-Toxic”, respectively. Besides, in [7], the concentration giving a half-maximal response (EC50) amounted to 0.827 µM. Further, the selectivity ratio in [15] was over 145.
`CC(C)c1sc(NC(=O)c2cc(NC(=O)c3nc(NC(=O)OC(C)(C)C)sc3C(C)C)cn2C)nc1C(=O)O`: the Activity is 48.5% in [5], “Nd(Insoluble)” in [14] and “Non-Toxic” in series [16].
With `Cn1cc(NC(=O)c2csc(NC(=O)OC(C)(C)C)n2)cc1C(=O)Nc1nc(C(=O)O)cs1`, the figures for the Activity in series [5], in series [14] and in series [16] were 23.6%, “Nd(Insoluble)” and “Non-Toxic”, respectively. The EC50 in [7] was 3.33 µM. In addition, the selectivity ratio in series [15] was over 35.
Take `CC(=O)Nc1nc(C(=O)Nc2cc(C(=O)Nc3nc(C(=O)O)c(C(C)C)s3)n(C)c2)c(C(C)C)s1`: in series [17], the outcome was inactive. Further, the Activity in [5] is given as 113.1%; in series [14] it was “Nd(Insoluble)”; in series [16], “Non-Toxic”.
As for `Cc1ccc(C(=O)Nc2ccc(S(=O)(=O)O)c3cc(S(=O)(=O)O)cc(S(=O)(=O)O)c23)cc1NC(=O)c1cccc(NC(=O)Nc2cccc(C(=O)Nc3cc(C(=O)Nc4ccc(S(=O)(=O)O)c5cc(S(=O)(=O)O)cc(S(=O)(=O)O)c45)ccc3C)c2)c1` [SURAMIN], the concentration giving a half-maximal response (EC50) in series [7] was found to be 0.078 µM.
As to `CC1CS(=O)(=O)CCN1/N=C/c1ccc([N+](=O)[O-])o1` (stereo not drawn) [NIFURTIMOX], in series [2], the Ratio EC50 turned out to be 20. The concentration giving a half-maximal response (EC50) in [7] was 10 µM; in [4] it was 0.75 µM. Moreover, in [15], the selectivity ratio was 10.
For the molecule `COC(=O)c1nc(NC(=O)c2cc(NC(=O)c3nc(NC(=O)OC(C)(C)C)sc3C(C)C)cn2C)sc1C(C)C`, the Activity in series [18] was found to be 48%; in series [19] it was 15%; in series [5] it was 15.5%; in series [22], 15%; in series [24] it was 38%; in series [25], 30%. Besides, the result in [20], in series [21] and in series [23] was inactive. Also, the half-maximal effective concentration (EC50) turned out to be 0.0118 µM in series [7] and 39.5 µM in series [3]. Also, in series [15], the selectivity ratio was over 10200.

In general, EC50 refers to the concentration at which the effect is half-maximal.
